{"source": "ChEMBL document CHEMBL3272012", "about": "“5-(Tetradecyloxy)-2-furancarboxylic acid and related hypolipidemic fatty acid-like alkyloxyarylcarboxylic acids” (J Med Chem, 1977)", "key": {"[1]": {"tested_on": "Rattus norvegicus", "experiment": "Hypolipidemic activity in Wistar rat assessed as reduction in plasma cholesterol level at 533 umol/kg/day administered through diet for 4 days", "format": "functional", "conditions": "96 h", "in_short": "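Young male Wistar rats, 170-190 g initial weight, groups of six, given compound mixed thoroughly into Purina Lab Chow ad libitum for 4 or 10 days as stated. Daily dose calculated from food consumption and body weight. Bled by cardiac puncture at end of treatment; plasma cholesterol measured by automated procedure. Expressed as percent reduction versus simultaneous untreated control group; Student's t test.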"}, "[2]": {"tested_on": "Rattus norvegicus", "experiment": "Hypolipidemic activity in Wistar rat assessed as reduction in plasma triglyceride level at 533 umol/kg/day administered through diet for 4 days", "format": "functional", "conditions": "96 h"}, "[3]": {"tested_on": "Rattus norvegicus", "experiment": "Increase in cholesterol level in Wistar rat liver at 533 umol/kg/day administered through diet for 4 days", "format": "ADME, organism-based", "conditions": "in vivo, po, 96 h"}, "[4]": {"tested_on": "Rattus norvegicus", "experiment": "Increase in liver weight in Wistar rat at 533 umol/kg/day administered through diet for 4 days", "format": "ADME, organism-based", "conditions": "in vivo, po, 96 h"}, "[5]": {"tested_on": "Rattus norvegicus", "experiment": "Hypolipidemic activity in Wistar rat assessed as reduction in plasma cholesterol level at 385 umol/kg/day administered through diet for 10 days", "format": "functional", "conditions": "240 h", "in_short": "(§1)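 Young male Wistar rats, 170-190 g at start, in groups of six, given compound mixed into Purina Lab Chow ad libitum for 4 or 10 days as stated. Daily dose was calculated from food consumption and body weight. Plasma was taken by cardiac puncture at the end and cholesterol measured by automated procedure. Results are % reduction versus a concurrent untreated control group, with Student's t test.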"}, "[6]": {"tested_on": "Rattus norvegicus", "experiment": "Hypolipidemic activity in Wistar rat assessed as reduction in plasma cholesterol level at 398 umol/kg/day administered through diet for 10 days", "format": "functional", "conditions": "240 h", "in_short": "as §1"}, "[7]": {"tested_on": "Rattus norvegicus", "experiment": "Hypolipidemic activity in Wistar rat assessed as reduction in plasma cholesterol level at 204 umol/kg/day administered through diet for 10 days", "format": "functional", "conditions": "240 h", "in_short": "as §1"}, "[8]": {"tested_on": "Rattus norvegicus", "experiment": "Hypolipidemic activity in Wistar rat assessed as reduction in plasma triglyceride level at 385 umol/kg/day administered through diet for 10 days", "format": "functional", "conditions": "240 h", "in_short": "(§2)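 Young male Wistar rats (170-190 g initial weight), groups of six, fed test compound mixed into Purina Lab Chow ad libitum; daily dose calculated from food consumption and body weight. Bled by cardiac puncture at end of treatment; plasma triglycerides measured by automated procedure. Results given as percent reduction versus a simultaneous untreated control group, with significance by Student's t test.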"}, "[9]": {"tested_on": "Rattus norvegicus", "experiment": "Hypolipidemic activity in Wistar rat assessed as reduction in plasma triglyceride level at 398 umol/kg/day administered through diet for 10 days", "format": "functional", "conditions": "240 h", "in_short": "as §2"}, "[10]": {"tested_on": "Rattus norvegicus", "experiment": "Hypolipidemic activity in Wistar rat assessed as reduction in plasma triglyceride level at 204 umol/kg/day administered through diet for 10 days", "format": "functional", "conditions": "240 h", "in_short": "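Young male Wistar rats, 170-190 g initial weight, six per group, fed drug mixed thoroughly into Purina Lab Chow ad libitum for the stated days; daily dose calculated from food consumption and body weight. Bled by cardiac puncture at end; plasma cholesterol and triglycerides by automated procedures, expressed as percent reduction versus simultaneous untreated controls; Student's t test.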"}, "[11]": {"tested_on": "Rattus norvegicus", "experiment": "Increase in cholesterol level in Wistar rat liver at 385 umol/kg/day administered through diet for 10 days", "format": "ADME, organism-based", "conditions": "in vivo, po, 240 h"}, "[12]": {"tested_on": "Rattus norvegicus", "experiment": "Increase in cholesterol level in Wistar rat liver at 398 umol/kg/day administered through diet for 10 days", "format": "ADME, organism-based", "conditions": "in vivo, po, 240 h"}, "[13]": {"tested_on": "Rattus norvegicus", "experiment": "Increase in cholesterol level in Wistar rat liver at 204 umol/kg/day administered through diet for 10 days", "format": "ADME, organism-based", "conditions": "in vivo, po, 240 h"}, "[14]": {"tested_on": "Rattus norvegicus", "experiment": "Increase in liver weight in Wistar rat at 385 umol/kg/day administered through diet for 10 days", "format": "ADME, organism-based", "conditions": "in vivo, po, 240 h"}, "[15]": {"tested_on": "Rattus norvegicus", "experiment": "Increase in liver weight in Wistar rat at 398 umol/kg/day administered through diet for 10 days", "format": "ADME, organism-based", "conditions": "in vivo, po, 240 h"}, "[16]": {"tested_on": "Rattus norvegicus", "experiment": "Increase in liver weight in Wistar rat at 204 umol/kg/day administered through diet for 10 days", "format": "ADME, organism-based", "conditions": "in vivo, po, 240 h"}, "[17]": {"tested_on": "Rattus norvegicus", "experiment": "Hypolipidemic activity in Wistar rat assessed as reduction in plasma cholesterol level at 351 umol/kg/day administered through diet for 4 days", "format": "functional", "conditions": "96 h", "in_short": "as §1"}, "[18]": {"tested_on": "Rattus norvegicus", "experiment": "Hypolipidemic activity in Wistar rat assessed as reduction in plasma triglyceride level at 351 umol/kg/day administered through diet for 4 days", "format": "functional", "conditions": "96 h", "in_short": "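Young male Wistar rats, 170-190 g at start, six per group, given compound mixed into Purina Lab Chow, fed ad libitum for 4 or 10 days. Daily dose calculated from food consumption and body weight. Rats bled by cardiac puncture at end of treatment. Plasma triglycerides determined by automated procedure. Expressed as percent reduction versus a concurrent untreated control group, Student's t test.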"}, "[19]": {"tested_on": "Rattus norvegicus", "experiment": "Increase in cholesterol level in Wistar rat liver at 351 umol/kg/day administered through diet for 4 days", "format": "ADME, organism-based", "conditions": "in vivo, po, 96 h"}, "[20]": {"tested_on": "Rattus norvegicus", "experiment": "Increase in liver weight in Wistar rat at 351 umol/kg/day administered through diet for 4 days", "format": "ADME, organism-based", "conditions": "in vivo, po, 96 h"}}, "data": [{"smiles": "CCCCCCCCCCCCOc1ccc(C(=O)O)o1", "values": [{"measurement": "inhibition in vivo at 533 µmol/kg", "setting": "[1]", "value": 38, "unit": "%"}, {"measurement": "inhibition in vivo at 533 µmol/kg", "setting": "[2]", "value": 79, "unit": "%"}, {"measurement": "Activity", "setting": "[3]", "value": 0, "unit": "%"}, {"measurement": "Activity", "setting": "[4]", "value": 22, "unit": "%"}]}, {"smiles": "CCCCCCCCCCCCCCCCOc1ccc(C(=O)OC)cc1", "values": [{"measurement": "inhibition in vivo at 385 µmol/kg", "setting": "[5]", "value": 20, "unit": "%"}, {"measurement": "inhibition in vivo at 398 µmol/kg", "setting": "[6]", "value": 14, "unit": "%"}, {"measurement": "inhibition in vivo at 204 µmol/kg", "setting": "[7]", "value": 0, "unit": "%"}, {"measurement": "inhibition in vivo at 385 µmol/kg", "setting": "[8]", "value": 63, "unit": "%"}, {"measurement": "inhibition in vivo at 398 µmol/kg", "setting": "[9]", "value": 40, "unit": "%"}, {"measurement": "inhibition in vivo at 204 µmol/kg", "setting": "[10]", "value": 23, "unit": "%"}, {"measurement": "Activity", "setting": "[11]", "value": 1, "unit": "%"}, {"measurement": "Activity", "setting": "[12]", "value": 2, "unit": "%"}, {"measurement": "Activity", "setting": "[13]", "value": 0, "unit": "%"}, {"measurement": "Activity", "setting": "[14]", "value": 5, "unit": "%"}, {"measurement": "Activity", "setting": "[15]", "value": 12, "unit": "%"}, {"measurement": "Activity", "setting": "[16]", "value": 10, "unit": "%"}]}, {"smiles": "CCCCCCCC/C=C/CCCCCCCCOc1ccc(C(=O)O)o1", "values": [{"measurement": "inhibition in vivo at 351 µmol/kg", "setting": "[17]", "value": 4, "unit": "%"}, {"measurement": "inhibition in vivo at 351 µmol/kg", "setting": "[18]", "value": 26, "unit": "%"}, {"measurement": "Activity", "setting": "[19]", "value": 11, "unit": "%"}, {"measurement": "Activity", "setting": "[20]", "value": 0, "unit": "%"}]}]}
